Assay outcomes deposited in PubChem by several laboratories.
In the library only some 0.86% were active in any assay of this set; here they are far more common.
CXCR6 block: blocks human CXCR6 beta-arrestin recruitment. O00574. CHO-K1 PathHunter CXCR6 beta-arrestin, luminescence. inhibition, % at 20 µM. actives 0.36% (n = 360,000). AID 602244; in the data active = inhibition above about 34%, passing the limit was not always enough;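 note: antagonist mode with CXCL16 agonist at 10 nM final; 0% = 10 nM CXCL16 with DMSO and 100% = unstimulated wells without agonist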
Target sequence (O00574 whole entry, looked up): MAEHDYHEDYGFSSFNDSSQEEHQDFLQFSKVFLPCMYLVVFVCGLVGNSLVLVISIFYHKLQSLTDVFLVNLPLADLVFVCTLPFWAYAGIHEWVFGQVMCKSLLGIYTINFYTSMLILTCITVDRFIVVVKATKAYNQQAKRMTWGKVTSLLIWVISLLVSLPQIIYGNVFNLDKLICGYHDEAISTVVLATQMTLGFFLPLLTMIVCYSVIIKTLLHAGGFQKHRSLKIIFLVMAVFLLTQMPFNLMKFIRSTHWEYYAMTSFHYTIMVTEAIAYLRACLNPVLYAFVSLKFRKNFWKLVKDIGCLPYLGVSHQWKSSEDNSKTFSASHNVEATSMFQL
iPSC survival up: increases survival of single human iPS cells; hiPSC single-cell survival, ATPlite luminescence; 100% = ROCK inhibitor wells, 0% = DMSO; survival enhancement, % at 20 µM; actives 0.044% (n = 360,000); AID 602274; in the data active = survival enhancement above about 18%;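 note: cells exposed to compounds for 16 hours before the ATP read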
APJ agonist: APJ receptor agonism; CHO-K1 APJ PathHunter beta-arrestin, luminescence; 0% DMSO wells, 100% apelin; actives 0.11% (n = 330,000); AID 2520; activation, % at 20 µM; P35414;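 active = activation more than six SD over the plate average, tested at 20 µM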;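 note: 0% = DMSO alone and 100% = apelin-13 at 10 nM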
Target sequence (P35414 whole entry, looked up): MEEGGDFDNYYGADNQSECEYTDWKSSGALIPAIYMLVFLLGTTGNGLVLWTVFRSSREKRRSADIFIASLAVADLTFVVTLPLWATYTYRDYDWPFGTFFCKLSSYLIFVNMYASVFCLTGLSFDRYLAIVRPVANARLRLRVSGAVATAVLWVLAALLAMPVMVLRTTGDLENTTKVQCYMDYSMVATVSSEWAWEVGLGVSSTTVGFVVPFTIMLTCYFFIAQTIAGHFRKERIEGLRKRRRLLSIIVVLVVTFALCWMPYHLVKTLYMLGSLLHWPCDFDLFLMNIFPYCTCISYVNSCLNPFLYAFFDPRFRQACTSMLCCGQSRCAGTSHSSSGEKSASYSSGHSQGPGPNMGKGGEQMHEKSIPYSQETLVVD
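assay system = CHO-K1 APJ beta-arrestin complementation cell line | input = cell density 1000 per well | dosing = compound 20 µM once, DMSO 1% | timing = compound 90 min 25 °C, reagent 1 h | measured by = luminescence from split beta-galactosidase complementation, Galacton Star/Emerald II substrate | read-out basis = APJ agonist activity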
CCR6 antag: blocks CCL20-driven beta-arrestin recruitment at human CCR6; CHO-K1 CCR6 PathHunter beta-arrestin, luminescence, CCL20-stimulated; inhibition, % at 20 µM; actives 0.49% (n = 340,000);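 active = compounds whose inhibition of the agonist-driven luminescence signal at 20 µM reaches about 50%, limit read from the data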;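 note: cells stimulated with CCL20 at 14 nM final; plate controls were DMSO with CCL20 for no effect and DMSO without agonist for full effect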
DAGLB inhibitor: diacylglycerol lipase beta (human) inhibition; inhibition, % at 5.17 µM; HEK293T DAGLB membrane lysate, EnzChek fluorogenic substrate; actives 0.059% (n = 340,000); in the data active = inhibition above about 34%;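 note: 0% = enzyme with vehicle and 100% = wells lacking enzyme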
APJ antag: antagonists of human APJ apelin receptor | P35414 | CHO-K1 APJ beta-arrestin complementation, luminescence | inhibition, % at 20 µM | actives 0.32% (n = 330,000) | AID 2521;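 active = inhibition above about 40% at 20 µM, limit read from the data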;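 note: cells challenged with 10 nM apelin-13 agonist together with compound; plate controls were apelin-13 plus DMSO wells for no effect and DMSO wells lacking apelin-13 for full effect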
APJ antag confirm: confirmation of human APJ apelin receptor antagonists; shares compounds with APJ antag; actives 66% (n = 950); APJ beta-arrestin recruitment, luminescence, antagonist mode; inhibition, % at 20 µM; in the data active = inhibition above about 50%
Starred values were filed as active, the others as inactive; / = not tested or not shown.

SMILES | CXCR6 block | iPSC survival up | APJ agonist | CCR6 antag | DAGLB inhibitor | APJ antag | APJ antag confirm
Cc1ccc(N=Nc2ccc(O)c3ncccc23)cc1 | 3.7 | -0.2 | / | 7.6 | 6.2 | / | /
O=C(Cc1ccccc1)NCC(=O)OCC(=O)c1ccc(Cl)c([N+](=O)[O-])c1 | 48.3* | -1.1 | -11.1 | 90.9* | -2.0 | 89.3* | 143.7*
COCCNC(=S)N/N=C(\C)c1ccc(Cl)c(Cl)c1Cl | 27.0 | -0.2 | -3.9 | 38.4 | -4.2 | 43.3* | 35.6
c1ccc2[nH]c(NN=C3CCCCCC3)nc2c1 | -0.9 | -0.9 | 1.0 | 13.9 | 1.3 | 7.1 | /
COc1ccc(C(=O)Nc2ccc(Cl)c(S(=O)(=O)Nc3ccccc3OC)c2)cc1 | 0.0 | -0.8 | 0.3 | 20.8 | -3.1 | 40.7* | 23.1
O=C(NCCc1cnc[nH]1)c1cccs1 | 5.3 | 0.4 | -4.1 | 6.6 | -2.9 | 43.3* | 32.8
N#CC(C#N)=CC1=C2OC(c3ccccc3)=CC(c3ccccc3)=C2CCC1 | 27.5 | -2.8 | -8.4 | 32.2 | 5.5 | 40.7* | 58.8*
N#C/C(=N/Nc1ccccc1[N+](=O)[O-])C(N)=S | 18.3 | 0.5 | -9.1 | 35.9 | 14.7 | 40.2* | 104.6*
O=C(N/N=C/c1sc(N2CCOCC2)nc1-c1ccccc1)c1ccccc1Cl | 5.8 | -0.1 | -2.7 | 15.9 | -0.1 | -11.8 | /
CC(=O)Nc1ccc(Cc2ccc3[nH]c(=O)cc(C)c3c2)cc1 | / | / | -2.7 | / | / | 43.8* | 8.5
NNC(=O)c1cc(-c2cccs2)nc2ccccc12 | -27.6 | 0.5 | 0.6 | -17.3 | -2.7 | -5.5 | /
CCN=C1S/C(=C\c2cn(CC)c3ccccc23)C(=O)N1CC | -14.8 | -2.2 | -4.4 | 18.3 | -6.5 | 3.6 | /
Cc1cc(N2C(=O)C(O)=C(C(=O)c3cc4ccccc4o3)C2c2cccc(Br)c2)no1 (stereo not drawn) | 4.6 | -0.7 | -3.5 | 4.0 | 8.8 | 31.3 | /
Cc1ccc(N=Nc2ccc(O)c3ncccc23)cc1C | 40.3* | -2.6 | -12.9 | 55.2* | 4.0 | 52.6* | 67.6*
C[C@@H](NC(=O)c1nc[nH]c1C(=O)N[C@H](C)c1ccccc1)c1ccccc1 | 9.8 | 1.4 | -2.9 | 12.6 | -0.8 | 5.5 | /
Cc1ccc(C)c(NC(=S)N/N=C2/CCCCc3ccccc32)c1 | 27.2 | -0.5 | -9.5 | 34.4 | -13.2 | 46.6* | 83.7*
CC(NS(=O)(=O)OCC(Cl)(Cl)Cl)c1ccc(Br)cc1 (stereo not drawn) | 5.6 | -1.1 | 4.8 | 4.5 | -3.0 | 4.0 | /
COc1ccc(C=C2C(=O)c3ccccc3C2=O)cc1O | 31.6 | -0.4 | -7.7 | 42.6 | 14.4 | 44.6* | 59.4*
COc1cc(/C=C2\C(=O)N(C)C(=S)N2C)ccc1O | 15.5 | -1.4 | -2.7 | 20.4 | -1.5 | 7.6 | /
CCCCn1c(NC(=O)c2ccccc2)c(C#N)c2nc3ccccc3nc21 | 10.2 | 2.5 | / | 19.8 | -15.6 | / | /
NS(=O)(=O)c1ccc(N2CCOCC2)c(C(=O)NCc2cccs2)c1 | 7.1 | -1.8 | -4.8 | 11.3 | 1.4 | 1.8 | /
CN(Cc1c(O)ccc2c1oc(=O)c1ccccc12)C1CCCCC1 | 21.1 | -0.6 | -0.4 | 26.1 | 2.9 | 46.5* | 39.5
O=[N+]([O-])c1cccc(Cl)c1NCCNc1ncc(C(F)(F)F)cc1Cl | 4.6 | 5.2 | -2.3 | 16.5 | 2.1 | 42.7* | 31.1
Cc1ccc2oc(/N=C(\N)NC(=O)C(C)(C)C)nc2c1 | 70.9* | -0.8 | -11.7 | 70.2* | -4.5 | 54.2* | 15.3
Cc1cc(C(=O)Nn2c(-c3ccc(Br)cc3)nc3ccccc3c2=O)ccc1[N+](=O)[O-] | -0.3 | 0.5 | -0.7 | 0.6 | 9.5 | 0.7 | /
SMILES | CXCR6 block | iPSC survival up | APJ agonist | CCR6 antag | DAGLB inhibitor | APJ antag | APJ antag confirm
COCCCN(C(=O)CCOc1ccc(C)cc1)c1c(N)n(Cc2ccccc2)c(=O)[nH]c1=O | -5.8 | 0.2 | -3.8 | 15.7 | 0.2 | 4.3 | /
Cc1cc(C)c2sc(N(CCCN(C)C)C(=O)c3ccc(S(=O)(=O)N4CCCc5ccccc54)cc3)nc2c1 | 18.7 | -0.6 | -3.0 | 13.6 | -7.1 | 46.8* | 56.6*
Cc1ccc(C)c2nc3sc(C(=O)N4CCCc5ccccc54)c(N)c3cc12 | 38.4 | 0.0 | -16.5 | 46.5 | -4.2 | 59.0* | 57.5*
CC(=O)c1ccc(N=Nc2ccc(N)cc2)cc1 | 28.7 | -0.7 | -5.1 | 46.6 | 24.0 | 46.3* | 48.8
CCc1ccc(C(=O)COC(=O)CNC(=O)Cc2ccccc2)cc1 | -4.7 | 0.7 | -3.0 | -2.2 | -4.0 | -1.0 | /
COc1ccc(NC(=O)CS(=O)CC(=O)Nc2cccc3cccnc23)cc1 (stereo not drawn) | -3.2 | -0.3 | 3.6 | 6.7 | 2.5 | -8.7 | /
Cc1ccc(C(C[N+](=O)[O-])c2c(C)[nH]n(-c3ccccc3)c2=O)cc1 (stereo not drawn) | 6.0 | 1.6 | 3.8 | 24.6 | -0.4 | 0.4 | /
COc1cc(/C=C2\SC(=S)N(NC(=O)c3ccc(O)c(OC)c3)C2=O)ccc1O | 43.3* | -0.3 | -9.7 | 57.3* | 3.1 | 61.4* | 99.1*
CCOC(=O)[C@@H]1[C@H]2COc3ccccc3[C@H]2N2C(=O)N(c3ccc(C(F)(F)F)cc3)C(=O)[C@]12C | 5.7 | 6.9 | -0.9 | 3.8 | -7.4 | -6.4 | /
Cc1ccc2nc(C)cc(C(=O)OCC(=O)c3ccc(Cl)c([N+](=O)[O-])c3)c2c1 | 59.0* | -0.3 | -22.0 | 102.0* | -3.2 | 86.3* | 126.4*
CCOc1ccccc1NC(=O)CCS(=O)(=O)c1ccc2c(c1)CCN2C(C)=O | -1.3 | 0.1 | -1.8 | -7.1 | -1.0 | 4.8 | /
O=C(NNC(=S)Nc1ccc(F)cc1)c1cccc([N+](=O)[O-])c1 | -1.7 | -0.5 | 1.8 | -4.6 | 7.7 | 15.7 | /
Cn1cnc([N+](=O)[O-])c1S(=O)(=O)Nc1ccccc1 | 11.3 | -2.7 | / | 4.5 | -4.2 | / | /
O=C(NNc1ccc(-c2csnn2)cc1)c1cc(Cl)cc(Cl)c1 | 14.5 | -0.8 | -8.3 | 47.3 | / | 53.8* | 64.6*
COC(=O)c1ccccc1-c1ccc(/C=N/NC(=O)c2cc3ccccc3o2)o1 | -2.2 | 0.3 | 0.9 | 2.7 | -0.8 | -10.1 | /
COc1cc(C(=O)OCC(=O)NCCC2=CCCCC2)ccc1OCC(C)C | -2.8 | -0.2 | -6.3 | 12.6 | -11.5 | 10.4 | /
Cc1ccc(C(=O)NCC(=O)OCC(=O)c2ccc(C)c([N+](=O)[O-])c2)cc1 | 16.7 | 0.3 | -4.0 | 40.1 | 1.3 | 55.0* | 60.2*
CCCCN(CC)c1nc(-c2ccncc2)nc2ccccc12 | -3.6 | 1.6 | -0.7 | 5.8 | -8.3 | -9.2 | /
O=C(Cc1ccccc1)OCC(=O)c1cccc([N+](=O)[O-])c1 | 24.7 | -0.3 | -8.2 | 33.7 | -0.5 | -7.0 | /
c1ccc(-c2nc(N3CCCCCC3)c3ccccc3n2)nc1 | 13.2 | -1.8 | -7.8 | 40.2 | -0.8 | 49.0* | 62.1*
